# Assays:
# MS2 coat protein [1] = experiment: apparent Kd, MS2 coat protein; higher = weaker binding; RNA-MaP array; theophylline 2 mM where present
# Outline: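 Two titrations, one without ligand and one with constant ligand, were run with SNAP-549-labelled MS2 coat protein from 0.7 or 1.5 nM, doubling to 3 µM. The targets were designs transcribed by stalled E. coli RNA polymerase on Illumina sequencing-chip clusters, in 100 mM Tris-HCl pH 7.5, 80 mM KCl, 4 mM MgCl2, BSA, DTT, yeast tRNA and Tween-20. The apparent Kd is the median of filtered per-cluster binding-curve fits, with green signal normalised to red-channel RNA signal and control-cluster median Fmax.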
# MS2 coat protein [2] = experiment: apparent Kd, MS2 coat protein; higher = weaker binding; RNA-MaP array
# Outline: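 Fluorescently labeled MS2 coat protein, from 1.5 nM to 3 μM, was incubated at room temperature with designed RNAs transcribed on an Illumina sequencing chip from sequenced DNA templates. Times ran from 0.8–1.5 h at the lowest concentrations to 10–20 min at the highest, in Tris-HCl pH 7.5 buffer with KCl, MgCl2, BSA, DTT, tRNA and Tween20, with or without input ligand. Each apparent Kd is the median of per-cluster binding-curve fits, and designs with fewer than 10 measured clusters were excluded.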
# [3] = designed as: ON switch for theophylline, no ligand
# [4] = ligand present: theophylline, designed as: ON switch for theophylline
# [5] = designed as: OFF switch for theophylline, no ligand
# [6] = ligand present: theophylline, designed as: OFF switch for theophylline
# [7] = designed as: OFF switch for flavin mononucleotide, no ligand
# [8] = ligand present: flavin mononucleotide, designed as: OFF switch for flavin mononucleotide
# [9] = designed as: ON switch for flavin mononucleotide, no ligand
# [10] = ligand present: flavin mononucleotide, designed as: ON switch for flavin mononucleotide
sequence,measurement,setting,value
UGUAACAUGAGGAUCACCCAUGUGAGUGAUACCAGAUAAGUAGUAGUCCCUUGGCAGCAUAUUGGGCGAGUGUAUAGUCUAUACG,apparent Kd,MS2 coat protein [1]; [3],157 nM
same,apparent Kd,MS2 coat protein [1]; [4],179 nM
AGACAUGAGGAUCACCCAUGUAGUAUGGAUACCAGAUCCAGAUUUAUCCCUUGGCAGCUGUGGUACAGCGUUGCAUCGCUCCUAG,apparent Kd,MS2 coat protein [1]; [5],32.3 nM
same,apparent Kd,MS2 coat protein [1]; [6],34.5 nM
AGCAUGUUAUCAGAUACCAGACAUCUUUUAAAACAUAUUACAUGAGGAUCACCCAUGUUGGUCCCUUGGCAGCUGAAAUAUUUCA,apparent Kd,MS2 coat protein [1]; [3],272 nM
same,apparent Kd,MS2 coat protein [1]; [4],39.8 nM
AUCUCAUAGAGUGAUACCAGACUACAUGAGGAUCACCCAUGUUAGAUUUAAAUAUCAUUUGUCCCUUGGCAGCACAUUAAGUACA,apparent Kd,MS2 coat protein [1]; [3],12.9 nM
same,apparent Kd,MS2 coat protein [1]; [4],11.5 nM
UUAAAUGUGACGGAUACCAGCGUGUUGUAGAACAUGAGGAUCACCCAUGUAGUGAUCAAGCGCCCUUGGCAGCUGGUAUGUUUGA,apparent Kd,MS2 coat protein [1]; [3],191 nM
same,apparent Kd,MS2 coat protein [1]; [4],300 nM
UCAUUUGAGUGAGAUGUAAGGUAUCAUGAUACCAGUAGAUAAUUAUACCCUUGGCAGCAUAACAUGAGGAUCACCCAUGUACAUG,apparent Kd,MS2 coat protein [1]; [5],22.8 nM
same,apparent Kd,MS2 coat protein [1]; [6],24.2 nM
UAGGAUAACACAGGAUAUACCCUUGUCGUCGGUUCUAAAUUACAUGAGGAUCACCCAUGUCUAAGGUAGAAGGGUGUUUGCGGU,apparent Kd,MS2 coat protein [2]; [7],31.6 nM
same,apparent Kd,MS2 coat protein [2]; [8],29.6 nM
UGAGACAGAGGAUAUACAAAAGGGAAACGAGCACAGAGGAAACAUGAGGAUCACCCAUGUAGAAGGCUGAACAG,apparent Kd,MS2 coat protein [2]; [7],6.99 nM
same,apparent Kd,MS2 coat protein [2]; [8],19 nM
GCUUAGAAACCUGAUACCAGUCAGCCCUAUGACAUGAGGAUCACCCAUGUGAUACUCACGGACCCUUGGCAGCAGGGUCGAUUAC,apparent Kd,MS2 coat protein [2]; [3],695 nM
same,apparent Kd,MS2 coat protein [2]; [4],429 nM
AAACUUACAGGAUAUACAUGAGGAUCACCCAUGUAAACGAAACACCAGGUGAUAGUGGGUAGAAGGGAAUAAAC,apparent Kd,MS2 coat protein [2]; [7],22.7 nM
same,apparent Kd,MS2 coat protein [2]; [8],18.5 nM
ACGCACAUGAGGAUCACCCAUGUGAACCUACGAGGACCGGUACGGCCGCCACUCGCUGUUCCUACCGGCUUAAUUGUCACUGGGU,apparent Kd,"MS2 coat protein [2]; designed as: ON switch for tryptophan, no ligand",36.5 nM
same,apparent Kd,"MS2 coat protein [2]; ligand present: tryptophan, designed as: ON switch for tryptophan",35 nM
CAGAGACAUGAGGAUCACCCAUGUUGAGAUACCAGCUUGGUAUCGAGCCCUUGGCAGCUCGCCCAUCGUCUAUAUCAGCCUGAGC,apparent Kd,MS2 coat protein [2]; [3],16.5 nM
same,apparent Kd,MS2 coat protein [2]; [4],20.2 nM
GCAGUUGGUCUCUCACAUGAGGAUCACCCAUGUUCUUAGUUUCAGGAUAUAUGAGCGAAUUGCGGAUAGAAGGGAAACAGUCAC,apparent Kd,MS2 coat protein [2]; [7],41.6 nM
same,apparent Kd,MS2 coat protein [2]; [8],49.7 nM
UUCCACCUAAAGCGUUGCCCUCGUGAUGAUACCAGUUUCAGCGGUAACCCUUGGCAGCAUCGGACAUGAGGAUCACCCAUGUGGA,apparent Kd,MS2 coat protein [2]; [5],106 nM
same,apparent Kd,MS2 coat protein [2]; [6],213 nM
AUGAGUAUUAAAGGAUAUCACUUAAUUGAUUGAUGAGAAGGUUAGAUGGCAUACAUGAGGAUCACCCAUGUGGUUUCAUGCGGU,apparent Kd,MS2 coat protein [2]; [7],86.3 nM
same,apparent Kd,MS2 coat protein [2]; [8],59.2 nM
GUAUGGGCUGUAAGGAUAUCUAAGCCGGUUGUGGCAGAGAAGGUACAUGAGGAUCACCCAUGUGGACUUGGGUC,apparent Kd,MS2 coat protein [2]; [7],13.9 nM
same,apparent Kd,MS2 coat protein [2]; [8],15.7 nM
CAGAGCCAAAACAAGGAUAUACAUAACAUUACAUGAGGAUCACCCAUGUUAUAGCUAACCUUGUAGUAGAAGGUGUUUGGCAACAU,apparent Kd,MS2 coat protein [2]; [9],7.36 nM
same,apparent Kd,MS2 coat protein [2]; [10],6.39 nM
UGAACCGGAAAGAAGGCCUUGCUUUAACGUACAGGAGGAUAUUUCCUAUUUGUGAGCCUUGACAUGAGGAUCACCCAUGUAUCG,apparent Kd,MS2 coat protein [2]; [7],479 nM
same,apparent Kd,MS2 coat protein [2]; [8],116 nM
GACCGUGUCAAUCAUCAUCAACAUGAGGAUCACCCAUGUACCAAGGAUAUCUCGCACUACAAGUCAGAGAAGGUGGGUUUACUC,apparent Kd,MS2 coat protein [2]; [9],241 nM
same,apparent Kd,MS2 coat protein [2]; [10],152 nM
UCGGCACAUGAGGAUCACCCAUGUAAGGAUAUACGAAGCUUGCAGUCGCUGUUAUUUGGUAGAAGGUACCCUCG,apparent Kd,MS2 coat protein [2]; [7],14.5 nM
same,apparent Kd,MS2 coat protein [2]; [8],12.5 nM
UCUCAAAUAAAUAUCAUACAUGAGGAUCACCCAUGUCACCGAUAGGAUAUGCGCGUUUCCCACCUGCAGAAGGAUCAAACUGUA,apparent Kd,MS2 coat protein [2]; [9],15.4 nM
same,apparent Kd,MS2 coat protein [2]; [10],13.4 nM
UCAGGUCCGAAGAAGGCGAAGCAACAUUACUAUCGAGGAUAUUCUACAUGAGGAUCACCCAUGUCACCAUCGAUGACAGAGAAU,apparent Kd,MS2 coat protein [2]; [7],7.65 nM
same,apparent Kd,MS2 coat protein [2]; [8],7.93 nM
CACACCGCAGUGAGGAUAUACCAACUGAACGUUGAGUAGAAGGCACAUGAGGAUCACCCAUGUCACUACUGACA,apparent Kd,MS2 coat protein [2]; [7],8.62 nM
same,apparent Kd,MS2 coat protein [2]; [8],35.7 nM
AUGGUGGCUUCAGGAUAUCGCAAGUUAAUACGUCCCACAUGAGGAUCACCCAUGUAACGGUGGGUCGAGAAGGGAACCAUCCCG,apparent Kd,MS2 coat protein [2]; [7],90.8 nM
same,apparent Kd,MS2 coat protein [2]; [8],63.5 nM
GAACGGAGAGAAGGAUAUGGCAUAUUGCCUCACAUGAGGAUCACCCAUGUCAAGACAAAGCGAUCCCAGAAGGUCUCACAACAU,apparent Kd,MS2 coat protein [2]; [9],60.1 nM
same,apparent Kd,MS2 coat protein [2]; [10],26.8 nM
GAAAGGGCAAAGAAGGAGGUCCGAGCUCGGCGCCUAGGAUAUUUCUUAACCACAUGAGGAUCACCCAUGUUGACUGUAGUGUGA,apparent Kd,MS2 coat protein [2]; [7],31.5 nM
same,apparent Kd,MS2 coat protein [2]; [8],29 nM
CAAUGAACAUGAGGAUCACCCAUGUAGUAAUGCGAGAAAACGAAGGAUAUAGCGAUACUACAUAGCAAGAAGGUCGCAAACAUA,apparent Kd,MS2 coat protein [2]; [9],40.4 nM
same,apparent Kd,MS2 coat protein [2]; [10],30.7 nM
AAACGACAUGAGGAUCACCCAUGUACCUUUUACCUAGGAUAUCAGGUGCAUCAUACGUGCUGAGAAGGAGGCUCGC,apparent Kd,MS2 coat protein [2]; [9],64.1 nM
same,apparent Kd,MS2 coat protein [2]; [10],59.7 nM
GCCUAGCUAGGAUAUACCAGAGUGUAUACUUAUGUGGAUCGACAUGAGGAUCACCCAUGUAGAAGGAGCAAGAU,apparent Kd,MS2 coat protein [2]; [7],30.8 nM
same,apparent Kd,MS2 coat protein [2]; [8],58 nM
CCGUCACAUGAGGAUCACCCAUGUGGUGAUACCAGCAGUCGACCCUGCCCUUGGCAGCACAUUAUCAUAAAAGCAAUCAGCAACG,apparent Kd,MS2 coat protein [2]; [3],156 nM
same,apparent Kd,MS2 coat protein [2]; [4],149 nM
CAUAUGUUAGGAUAUAAGUUUAGAUCAUGCGUGUUUAUGGCUUAGAAGGAACAUGAGGAUCACCCAUGUAACAG,apparent Kd,MS2 coat protein [2]; [7],21.2 nM
same,apparent Kd,MS2 coat protein [2]; [8],22.3 nM
AGAAAUACAUGAGGAUCACCCAUGUGCAUCCUGACUAGUUGACAGGAUAUCAGUCUUACCUGGGCUGAGAAGGGUCCGCGUAGC,apparent Kd,MS2 coat protein [2]; [7],19.8 nM
AGACCCUAGCAGAAGGCCCGCGACAUCCAAGAGGGAGGAUAUGCCACUAGAGCAAGCUUUGCACAUGAGGAUCACCCAUGUCCU,apparent Kd,MS2 coat protein [2]; [9],132 nM
same,apparent Kd,MS2 coat protein [2]; [10],56.6 nM
CACUGGUACGAGAAGGCACCUGAAGUUGAGAAGUGAGGAUAUCGAAAUAAACACAUGAGGAUCACCCAUGUGAUCCAAGGACGA,apparent Kd,MS2 coat protein [2]; [7],121 nM
same,apparent Kd,MS2 coat protein [2]; [8],91.6 nM
CCAGGGCUCGAGAAGGCCCGCGCGGUUCAGUACGUAGGUACAUGAGGAUCACCCAUGUCGGAUUGGGAGGAUAUCGAUUCUUGU,apparent Kd,MS2 coat protein [2]; [9],335 nM
same,apparent Kd,MS2 coat protein [2]; [10],80.1 nM
GCAUGGACAUGAGGAUCACCCAUGUGUCGCCCUGGACCCGUUAGAAGGCCGUUCCAGAGAACAACGGAGGAUAUAAUUACAGCC,apparent Kd,MS2 coat protein [2]; [9],35.7 nM
same,apparent Kd,MS2 coat protein [2]; [10],27 nM
GGUGAGUCAGGAUAUUGUGCAUUUGAGACCCACACGGGACACAAGAAGGGACAUGAGGAUCACCCAUGUGCUCA,apparent Kd,MS2 coat protein [2]; [7],9.73 nM
same,apparent Kd,MS2 coat protein [2]; [8],12.8 nM
AUGAUCGAACAGAAGGCACGGUGACAGUUAAAGUGAGGAUAUGUAGACAUGAGGAUCACCCAUGUUACUAUACACGGGUCUAUC,apparent Kd,MS2 coat protein [2]; [7],15.1 nM
same,apparent Kd,MS2 coat protein [2]; [8],45.9 nM
GUGUUCACUGCAGGAUAUGUACAUGAGGAUCACCCAUGUUGAAACGGCUGGAAUCGGCAGAUGAAACAGAAGGGCAUGAAAAUU,apparent Kd,MS2 coat protein [2]; [9],12.8 nM
same,apparent Kd,MS2 coat protein [2]; [10],9.09 nM
CGGGAACAUGAGGAUCACCCAUGUCAGGAUAUACGCGAUGGCAACAGUGAUUGUUUGUGUAGAAGGGACUUACG,apparent Kd,MS2 coat protein [2]; [7],33.3 nM
same,apparent Kd,MS2 coat protein [2]; [8],30.2 nM
ACGGGACAUGAGGAUCACCCAUGUUAGGAUAUACGAACUUCGCCGAACGUGACCAAUUGUAGAAGGAACUUGGU,apparent Kd,MS2 coat protein [2]; [7],17.2 nM
same,apparent Kd,MS2 coat protein [2]; [8],14 nM
UGGAUUCGACAAGGAUAUGGUAGUCAUAGCACAUGAGGAUCACCCAUGUUAAAGCAAAACAAAGUCCAGAAGGUGUAAGUACGG,apparent Kd,MS2 coat protein [2]; [9],11.7 nM
same,apparent Kd,MS2 coat protein [2]; [10],9.43 nM
CUCAUGAGGAAGAAGGAUUAGGUCAGUGCAGUAAUAGGAUAUUCGUAACACAUGAGGAUCACCCAUGUCUACUCCGGAGCGACA,apparent Kd,MS2 coat protein [2]; [9],182 nM
same,apparent Kd,MS2 coat protein [2]; [10],81.1 nM
AUUUGACAUGAGGAUCACCCAUGUGACUUGUCGUGAGGAUAUUAUUGAAAUCUAUGUCAUUAAGAAGGCACAAUUU,apparent Kd,MS2 coat protein [2]; [9],32.7 nM
same,apparent Kd,MS2 coat protein [2]; [10],16.5 nM
CAAGAGUUAGAAGGAUAUACAAGAUGCUGAAAGAAACGUGAACAAAACAUGAGGAUCACCCAUGUGAAGAAGGUCAAAUAGAAA,apparent Kd,MS2 coat protein [2]; [7],10.4 nM
same,apparent Kd,MS2 coat protein [2]; [8],9.21 nM

# From the EternaBench riboswitch data
